XBP1 UPR activ: adaptive UPR (XBP1) activation; AID 463104; CHO-XBP1 luciferase reporter, IRE1-XBP1 UPR activation, luminescence; percent of tunicamycin response, DMSO as zero; actives 0.33% (n = 330,000); activation, % at 20 µM;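 active = versus positive control, 20 µM dose yields 30% or more activation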;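 also: 100% = tunicamycin at 10 µg/mL and 0% = DMSO only wells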
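assay system = CHO-XBP1 luciferase reporter cells | amount = 1000 cells/well | buffer or medium = F12 plus 10% FBS | compound dosing = single point, 20 µM final compound, 1% DMSO | incubation = 16-18 h cell attachment at 37 °C, then 6 h compound exposure | detection = Steady-Glo luminescence read | controls = tunicamycin 10 µg/mL and vehicle-only wells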
Mdm2-MdmX inh: disrupts the human Mdm2-MdmX interaction; O15151+Q00987; SaOS-2 split-luciferase Mdm2/MdmX complementation, luminescence; inhibition, % at 8 µM; actives 3% (n = 330,000); AID 485346;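 active = inhibition of at least 50% at 8 µM in the primary screen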
Target sequence (O15151 whole entry, looked up): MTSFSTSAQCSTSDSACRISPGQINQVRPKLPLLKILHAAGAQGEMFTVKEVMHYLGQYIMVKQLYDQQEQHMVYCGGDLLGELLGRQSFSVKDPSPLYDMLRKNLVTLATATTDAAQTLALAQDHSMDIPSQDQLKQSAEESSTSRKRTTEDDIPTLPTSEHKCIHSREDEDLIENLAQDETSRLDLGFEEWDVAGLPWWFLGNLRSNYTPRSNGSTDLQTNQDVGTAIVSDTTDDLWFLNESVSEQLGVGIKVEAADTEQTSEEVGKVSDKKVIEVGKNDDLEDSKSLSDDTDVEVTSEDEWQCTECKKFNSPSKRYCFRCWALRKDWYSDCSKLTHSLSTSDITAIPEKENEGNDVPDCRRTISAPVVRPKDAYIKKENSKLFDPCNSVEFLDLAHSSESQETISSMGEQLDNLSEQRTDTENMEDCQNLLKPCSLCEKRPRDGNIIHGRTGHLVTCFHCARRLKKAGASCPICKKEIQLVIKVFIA
Target sequence (Q00987 whole entry, looked up): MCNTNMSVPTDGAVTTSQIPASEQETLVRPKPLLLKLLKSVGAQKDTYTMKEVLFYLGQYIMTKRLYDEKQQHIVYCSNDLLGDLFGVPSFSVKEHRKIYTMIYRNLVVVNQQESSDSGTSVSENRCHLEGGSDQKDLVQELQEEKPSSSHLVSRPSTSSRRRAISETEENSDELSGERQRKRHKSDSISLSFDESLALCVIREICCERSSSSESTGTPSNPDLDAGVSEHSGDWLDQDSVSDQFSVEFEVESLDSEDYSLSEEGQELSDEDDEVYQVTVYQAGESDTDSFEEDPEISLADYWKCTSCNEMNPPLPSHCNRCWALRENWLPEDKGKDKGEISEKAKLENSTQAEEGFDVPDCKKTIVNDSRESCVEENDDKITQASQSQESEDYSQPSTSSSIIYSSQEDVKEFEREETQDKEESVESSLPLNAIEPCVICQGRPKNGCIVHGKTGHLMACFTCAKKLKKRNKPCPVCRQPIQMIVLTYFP
UPR CHOP act: activators of apoptotic arm of unfolded protein response (CHOP). CHO-CHOP luciferase reporter, UPR activation, luminescence; percent of tunicamycin response over DMSO baseline. activation, % at 10 µM. actives 0.34% (n = 330,000);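 active = at 10 µM dose, activation of 40% or more, normalized to positive control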;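 also: 100% = tunicamycin at 10 µg/mL and 0% = DMSO alone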
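System: CHO CHOP reporter cells. Amount: 500 cells per well. Buffer or medium: F12 medium, 10% FBS. Compound dosing: one dose, 10 µM in 0.5% DMSO. Incubation: 6 h compound exposure at 37 °C after overnight seeding. Technique: Steady-Glo luciferase luminescence. Benchmarks: tunicamycin and DMSO controls.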
Beta apoptosis: beta cell apoptosis inhibition | INS-1E cytokine-induced death, ATP luminescence, 48 h; percent of positive-control rescue, neutral wells zero | protection from apoptosis, % (concentration not given with the values) | actives 0.8% (n = 300,000);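 active = Every replicate reaches about 75%, or at least half do and their mean reaches it too, limit read from the data; inconclusive = At least half of replicates reach the limit but their mean does not; inactive = Under half of replicates reach the limit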;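 also: 0% = cytokine-treated negative control wells and 100% = positive control rescue; higher means more ATP so stronger rescue from cytokine killing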
CSC inhib: blocks cancer stem cells. cancer stem cell-like cells viability, luminescence. inhibition, % at 7.5 µM. actives 1.1% (n = 300,000); in the data active = inhibition above about 75%; inconclusive = no clear call, values can overlap the other calls; tested in HMLE shEcad cells
SKKanGAS inh: SKKanGAS growth inhibition; S. pyogenes SKKanGAS, kanamycin growth, BacTiter-Glo, 6 h; inhibition, % at 7.5 µM; actives 1.3% (n = 300,000); AID 1662;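 active = mean replicate score, as percent of positive control median, at least 50; inconclusive = mean below 50 but one replicate at or above 50; inactive = mean and every replicate below 50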;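 also: strain carries kanamycin resistance gene driven by streptokinase promoter and grows in 40 µg/ml kanamycin; loss of luminescence reflects streptokinase promoter inhibition or plain growth inhibition; 0% = median of DMSO wells and 100% = positive control at its reference dose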
Mdm2-MdmX conf: human Mdm2/MdmX binding inhibition, confirmed. shares compounds with Mdm2-MdmX inh. luminescent assay. inhibition, % at 8 µM. actives 55% (n = 10,000). AID 489028; in the data active = inhibition above about 40%
FLuc counter: counter-screen for Mdm2/MdmX inhibitors: full-length luciferase; shares compounds with Mdm2-MdmX inh; SaOS-2 full-length luciferase counterscreen, luminescence; inhibition, % at 8 µM; actives 77% (n = 6,200);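 active = mean inhibition at 8 µM reaching about 37%, which flags the compound as non-specific, limit read from the data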;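 also: p53-null SaOS-2 cells with luciferase driven by a doxycycline-inducible promoter; compound on cells about two nights before reading with doxycycline added after day one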
* hit, by the source's call; ? = inconclusive; . = no result given. Shown are actives, neighbours in structure and some others; about 4.8% of the full set was active somewhere.

SMILES | XBP1 UPR activ | Mdm2-MdmX inh | UPR CHOP act | Beta apoptosis | CSC inhib | SKKanGAS inh | Mdm2-MdmX conf | others
Cc1ccc(S(=O)(=O)N2CCOC2CNC(=O)C(=O)NCCCN2CCOCC2)cc1 (stereo unspecified) | -1 | 6 | 0 | -5 | 2 | -3 | .
CCCCN(C)S(=O)(=O)c1ccc(C(=O)Nc2nnc(C3=COCCO3)o2)cc1 | -1 | 1 | -2 | 0 | 10 | 9 | .
CC(C)(C)NC(=O)CN(C(=O)c1snc(C(=O)NC2CCCCC2)c1N)c1ccc(F)cc1 | 6 | 8 | 2 | 10 | . | 2 | .
O=C(Nc1ccccc1N1CCCC1)C1CCCO1 (stereo unspecified) | 2 | -6 | 0 | . | . | . | .
CCCCN(C)CCNC(=O)CCn1nc(-c2ccc(C)cc2)ccc1=O | 0 | -18 | 2 | -8 | -6 | 1 | .
O=C(COC(=O)C(O)c1ccccc1)NC12CC3CC(CC(C3)C1)C2 (stereo unspecified) | -2 | 5 | -4 | 2 | . | -13 | .
COc1ccc(C2CC(=O)N(C)c3ccccc3S2)cc1 (stereo unspecified) | 1 | 68* | 3 | -10 | -3 | 4 | 47* | FLuc counter=97*
CCOc1ncccc1C(=O)OCC(=O)Nc1ccc2c(c1)OCCO2 | -2 | 7 | 0 | . | . | . | .
O=C(COC(=O)c1n[nH]c2ccccc12)NCCc1ccccc1 | -1 | -4 | -1 | 0 | -13 | . | .
Cc1cc(-c2ccccc2)nc(N/N=C/c2ccccc2F)n1 | -1 | -51 | 6 | 8 | 22 | -12 | .
O=C(/C=C/c1ccco1)NC(=S)Nc1nc(-c2ccc3ccccc3c2)cs1 | 13 | 78* | 0 | 9 | 76* | 6 | 45* | FLuc counter=48*
c1cncc(CNc2ncnc3ccc(-c4ccc5c(c4)OCO5)cc23)c1 | -1 | -8 | -1 | -6 | . | . | .
Cc1ccc(Nc2nc(-c3cccnc3)nc3ccccc23)cc1 | -1 | 63* | 2 | . | 65 | 0 | 57* | FLuc counter=57*
NC(=O)c1nc[nH]c1C(=O)Nc1cccc(C(F)(F)F)c1 | 7 | 31 | 7 | 4 | -39 | . | .
O=C(Nc1ccc2oc(-c3ccccc3Cl)nc2c1)c1ncn[nH]1 | 8 | -173 | 8 | 2 | -7 | 5 | .
Nc1ncnc2nc[nH]c12 | -7 | 13 | 1 | -9 | -3 | 17 | .
Cc1ccc(Oc2ccc(NS(=O)(=O)c3cccc(C(=O)O)c3)cc2)cc1 | -4 | 15 | -2 | -6 | 12 | . | .
Cc1ccc(OCC(=O)Nc2ccc(O)c(-c3nc4ccccc4o3)c2)cc1 | 14 | 92* | 3 | 7 | -8 | 18 | 47* | FLuc counter=108*
COc1ccc(/C=C2\N=C(SC)N(c3ccccc3OC)C2=O)cc1 | 4 | 98* | 2 | 21 | 71 | -12 | 94* | FLuc counter=47*
COc1cccc(/C=C2\SC(=S)N(CCCC(=O)N3CCCCC3CCO)C2=O)c1 (stereo unspecified) | -6 | 78* | 1 | -38 | 23 | -4 | 61* | FLuc counter=21
CN(C)c1ccc(CNCCC(Cc2ccccc2)c2ccco2)cc1 (stereo unspecified) | -3 | 52* | 0 | 30 | 13 | -16 | 30
COc1ccc(C2c3ccc4ccccc4c3Oc3ncn(CCCO)c(=N)c32)cc1OC (stereo unspecified) | 10 | 78* | -1 | 7 | 49 | -10 | 71* | FLuc counter=48*
N=c1n(CCO)c2ccccc2n1CCOc1ccc(Cl)cc1Cl | 5 | 97* | 0 | 10 | 12 | -3 | 42* | FLuc counter=25
C=CS(=O)(=O)N(Cc1ccc(Cl)c(Cl)c1)C[C@@H](O)CO | -2 | 81* | 3 | . | . | . | 84* | FLuc counter=55*
Cc1cccc(N2CC(C(=O)NCc3ccco3)CC2=O)c1C (stereo unspecified) | -3 | 21 | -1 | -1 | 13 | . | .
SMILES | XBP1 UPR activ | Mdm2-MdmX inh | UPR CHOP act | Beta apoptosis | CSC inhib | SKKanGAS inh | Mdm2-MdmX conf | others
O=C(Nc1ccc(Cl)c(Cl)c1)Nc1nnc(CC2=CCCCC2)s1 | 10 | 89* | 8 | 84* | 31 | 2 | 27
N#CC1(c2ccc(NC(=O)c3ccccc3)cc2)CCCC1 | . | . | . | 11 | 18 | -1 | .
CC[C@@H](C)[C@H](CNC)NC[C@@H](Cc1cccc2ccccc12)NCCc1cccc(C(F)(F)F)c1 | 8 | 100* | 34 | 14 | ? | 99* | 100* | FLuc counter=52*
O=C1N[C@@H](Cc2ccccc2)COC(=O)[C@@H](Cc2ccc(F)cc2)CC/C=C/C[C@H]1CC(=O)N(CCO)Cc1ccccc1 | 0 | 52* | 6 | -2 | -4 | . | 16
COc1ccc2c(c1OC)C(=O)N1c3ccccc3C(=O)N(c3ccccc3)C21 (stereo unspecified) | -1 | 65* | 2 | 2 | 16 | -13 | 62* | FLuc counter=69*
COc1ccc(-c2c3c(nc4sc(C(=O)Nc5cc(C)on5)c(N)c24)CCC3)cc1 | -2 | 18 | 3 | -2 | -2 | 12 | .
CC(C)N(Cc1ccccc1)C(=O)COC(=O)c1cnc(Cl)c(Cl)c1 | -4 | 63* | 1 | 5 | . | . | 9
O=C1C(=O)N(c2ccccc2)C(c2ccccc2[N+](=O)[O-])/C1=C(\O)c1ccccc1 (stereo unspecified) | 4 | -10 | 2 | -10 | -5 | 4 | .
COc1ccc(OCC(O)Cn2c(=N)n(CCN3CCCCC3)c3ccccc32)cc1 (stereo unspecified) | -2 | 53* | -3 | 2 | -9 | . | 41* | FLuc counter=77*
Cc1ccc(Cc2cnc(NC(=O)C3CCCO3)s2)cc1 (stereo unspecified) | -4 | -63 | 2 | -11 | -3 | 4 | .
CCN1CCN(CCCNC(=O)c2ccc3c(c2)NC(=O)c2ccccc2S3)CC1 | -1 | -1 | -1 | -6 | -3 | 1 | .
CN1CCN(c2ccc(S(=O)(=O)N3CCCCC3)cc2NC(=O)CSCc2ccccc2)CC1 | -2 | 6 | 1 | 0 | -3 | -4 | .
COc1ccc(/C(N)=N/OC(=O)C2CCC(=O)N2S(=O)(=O)c2ccc(C)cc2)cc1OC (stereo unspecified) | 1 | 74* | 1 | 1 | . | 0 | 55* | FLuc counter=76*
